TRPC6 activator: mouse TRPC6 channel activation. Q61143. hit rate 0.13% among 310,000. HEK293-TRPC6 membrane potential dye fluorescence; hits give high values. B-score at 10 µM. AID 2550;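 active = B-score of the integrated fluorescence ratio above library mean plus 3 SD, and starting fluorescence ratio within library mean plus 5 SD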;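 also: higher score means more depolarization so channel activation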
TRPC4 PAM: allosteric potentiators of mouse TRPC4 channel; Q9QUQ5; HEK293 TRPC4beta/mu-opioid, DAMGO EC20, Fluo-4 Ca2+ flux; hits give high values; B-score at 10 µM; hit rate 0.42% among 310,000; AID 2227;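 active = B-score of calcium response area above 5 SD of library B-scores, with initial fluorescence ratio within 5 SD of library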
Target sequence (Q9QUQ5 whole entry, looked up): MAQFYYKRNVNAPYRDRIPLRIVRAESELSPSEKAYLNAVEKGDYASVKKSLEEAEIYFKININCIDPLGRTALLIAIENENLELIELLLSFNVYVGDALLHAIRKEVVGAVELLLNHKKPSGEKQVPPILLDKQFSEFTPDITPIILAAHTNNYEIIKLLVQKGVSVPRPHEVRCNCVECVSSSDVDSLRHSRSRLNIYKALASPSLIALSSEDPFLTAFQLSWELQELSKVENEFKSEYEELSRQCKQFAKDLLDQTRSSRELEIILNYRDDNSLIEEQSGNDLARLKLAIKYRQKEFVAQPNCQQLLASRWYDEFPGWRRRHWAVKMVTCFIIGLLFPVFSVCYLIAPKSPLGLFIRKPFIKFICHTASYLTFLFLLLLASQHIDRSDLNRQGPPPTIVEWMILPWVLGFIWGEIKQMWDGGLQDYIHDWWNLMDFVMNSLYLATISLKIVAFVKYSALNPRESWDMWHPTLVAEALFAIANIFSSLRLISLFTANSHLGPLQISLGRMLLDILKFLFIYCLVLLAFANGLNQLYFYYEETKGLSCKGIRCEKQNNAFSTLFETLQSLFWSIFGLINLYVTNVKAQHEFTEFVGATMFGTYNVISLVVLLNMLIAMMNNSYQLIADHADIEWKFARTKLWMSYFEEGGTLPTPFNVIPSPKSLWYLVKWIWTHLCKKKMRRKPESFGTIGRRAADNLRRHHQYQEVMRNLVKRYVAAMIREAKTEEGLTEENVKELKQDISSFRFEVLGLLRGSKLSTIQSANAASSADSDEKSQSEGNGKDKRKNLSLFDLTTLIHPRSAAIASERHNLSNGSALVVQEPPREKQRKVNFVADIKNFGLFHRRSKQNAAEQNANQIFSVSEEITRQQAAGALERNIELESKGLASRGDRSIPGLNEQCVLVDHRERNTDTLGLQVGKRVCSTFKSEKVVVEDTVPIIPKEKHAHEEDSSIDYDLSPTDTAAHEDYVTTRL
Yeast superoxide: caloric restriction mimetics inhibiting age-related superoxide in yeast. S. cerevisiae aged cells, superoxide DHE fluorescence; hits give low values. AID 2690. superoxide response (% of plate mean), % at 10 µM. hit rate 0.18% among 330,000;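 active = superoxide response under a set limit, about three screen SD below normal, cut at about 65% in these data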;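 also: yeast aged for seven days with compound at 30 °C before DHE staining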
TRPC4 inh: TRPC4 (mouse) channel inhibition. Q9QUQ5. HEK293 TRPC4beta/mu-opioid, DAMGO-evoked Fluo4 calcium flux; hits give low values. B-score at 10 µM. hit rate 0.39% among 300,000;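 active = B-score over 3 SD under the library average, no early fluorescence shift, positive overall ratio signal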
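Signal: kinetic Fluo4 fluorescence imaging of calcium influx. Material: stable TRPC4beta/mu-opioid receptor HEK293 cells. Probe or stimulus: DAMGO in two steps, submaximal then maximal.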
TRPC6 inhibitor: inhibitors of mouse TRPC6 channel; hit rate 1.1% among 310,000; B-score at 10 µM; Q61143; HEK293-TRPC6, membrane potential dye, ACh-evoked depolarization; hits give low values;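 active = B-score under library mean minus 3 SD, initial fluorescence not abnormally high, positive integrated signal ratio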;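 also: B-score derived from integrated fluorescence ratio over the kinetic read; more negative B-score means stronger inhibition of depolarization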
TRPC4 agonist: opens the mouse TRPC4 cation channel | Q9QUQ5 | HEK293 TRPC4beta/mu-opioid, Fluo4 calcium fluorescence; hits give high values | hit rate 0.49% among 310,000 | AID 2237 | B-score at 10 µM;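 active = B-score above 5 SD of library B-scores, and initial fluorescence ratio not above library mean plus 5 SD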;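 also: positive B-score marks a calcium rise read as TRPC4 activation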
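System – HEK293 cells stably co-expressing mouse TRPC4beta and mu-opioid receptor · Signal – Fluo4 calcium-sensitive dye fluorescence, kinetic, 1 Hz baseline · Benchmarks – buffer (low) and maximal DAMGO (high) · Read-out – B score of integrated fluorescence ratio per well · Incubation – dye loading 45 min room temperature, 110 s kinetic read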
TRPC4 spec 2: second selectivity test of TRPC6 inhibitors: effect on mouse TRPC4; hit rate 42% among 920; shares compounds with TRPC6 inhibitor; inhibition, % at 10 µM; AID 2776; HEK293 TRPC4/MOR, membrane potential dye fluorescence; channel activated by saturating DAMGO dose;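 active = compounds whose fluorescence signal differed from control wells by over 3 SD, either direction, in both duplicate plates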
TRPC4 spec: selectivity of TRPC6 inhibitors: effect on mouse TRPC4 | shares compounds with TRPC6 inhibitor | activity change, negative = inhibition, % at 10 µM | HEK293 TRPC4/mu-opioid, membrane potential fluorescence | hit rate 61% among 920 | AID 2777;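 active = rise or fall in signal beyond 3 SD of buffer-only wells in both replicate plates, either sign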;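 also: integrated kinetic ratio of fluorescence range over baseline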
HEK293 MPD ctr 2-1: parental HEK293 nonspecific activity of TRPC6 inhibitors, second screen; shares compounds with TRPC6 inhibitor; parental HEK293 membrane potential dye fluorescence; maximal acetylcholine challenge after compound addition; signal change vs control, % at 10 µM; hit rate 31% among 920;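 active = membrane potential signal moving either way by over 3 SD of the maximum-effect control, in both duplicate plates, meaning non-specific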
HEK293 MPD ctr-1: counter-screen for TRPC6 inhibitors: effect in parental HEK293 cells; membrane potential signal change, % at 10 µM; hit rate 60% among 920; shares compounds with TRPC6 inhibitor; parental HEK293 membrane potential dye fluorescence;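 active = membrane potential signal shifting up or down by more than 3 SD of buffer-only wells, on both duplicate plates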
HEK293 MPD ctr-2: checks TRPC6 modulator effects in parental HEK293 cells | membrane potential dye fluorescence | shares compounds with TRPC6 inhibitor | membrane potential signal change, % at 10 µM | hit rate 51% among 2,400;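 active = membrane potential signal moves up or down beyond 5 SD from buffer-only wells, on both duplicate plates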
HEK293 MPD ctr 2-2: second counter-screen for TRPC6 modulators: effect in parental HEK293 cells; shares compounds with TRPC6 inhibitor; membrane potential dye fluorescence; after compound, maximal acetylcholine stimulation; inhibition, % at 10 µM; hit rate 14% among 2,400; AID 488926;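 active = membrane potential signal drops by more than 5 SD from the mean control signal, in both duplicate plates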
TRPC4/MOR mod: selectivity of TRPC6 modulators against mouse TRPC4. shares compounds with TRPC6 inhibitor. HEK293 TRPC4/mu-opioid, membrane potential fluorescence. AID 488927. percent change from control (negative = decrease, positive = increase), % at 10 µM. hit rate 69% among 2,400;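 active = membrane potential signal moved up or down beyond 5 SD of buffer control wells, in both duplicate plates, actives on both sides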
TRPC4/MOR inh 2: mouse TRPC4 off-target activity of TRPC6 modulators, second screen; HEK293 TRPC4/mu-opioid, membrane potential dye fluorescence; stimulated with maximal-effect DAMGO; inhibition, % at 10 µM; hit rate 55% among 2,400; shares compounds with TRPC6 inhibitor;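 active = drop in membrane potential signal beyond 5 SD of the control wells in both duplicate plates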;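 also: TRPC4 counter screen for TRPC6 hits run under conditions tuned for TRPC6 not TRPC4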
TRPC6 block conf: mouse TRPC6 inhibitor confirmation; hit rate 43% among 3,300; inhibition, % at 10 µM; AID 488960; HEK293-TRPC6, membrane potential dye, ACh-evoked depolarization; shares compounds with TRPC6 inhibitor;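 active = fluorescence ratio falls more than 5 SD below the full-stimulation control mean, in both duplicate runs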;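 also: integrated fluorescence ratio of peak minus minimum over baseline after agonist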
TRPC6 act confirm: mouse TRPC6 activator confirmation. HEK293-TRPC6 membrane potential dye fluorescence, FDSS. activation, % at 10 µM. hit rate 11% among 2,800. shares compounds with TRPC6 inhibitor. AID 488961;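 active = ratio signal rise beyond 5 SD above unstimulated control wells' mean, seen in both duplicate runs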
Hits are given with their value. Rows were chosen to be rich in hits. Some 2.3% of all compounds tested hit in one or more screens of this group.

What do the screens show for `O=C(O)C(Cc1ccccc1)N1C(=O)/C(=C/c2cccnc2)SC1=S` (stereo not given)?
TRPC6 activator: inactive; TRPC4 PAM: inactive; Yeast superoxide: inactive; TRPC4 inh: inactive; TRPC6 inhibitor: inactive; TRPC4 agonist: inactive

What do the screens show for `CCCC1C(=O)Nc2ccccc2N1C(=O)c1cccc(C)c1` (stereo not given)?
TRPC6 activator: inactive; TRPC4 PAM: inactive; Yeast superoxide: inactive; TRPC4 inh: inactive; TRPC6 inhibitor: inactive; TRPC4 agonist: inactive

How did O=C(C[n+]1cc(-c2ccc(Cl)cc2)n2c1CCC2)N1c2ccccc2Sc2ccccc21 do in these assays?
TRPC6 activator: inactive; TRPC4 PAM: inactive; Yeast superoxide: inactive; TRPC4 inh: inactive; TRPC6 inhibitor: -6.2; TRPC4 agonist: inactive; HEK293 MPD ctr-2: inactive; HEK293 MPD ctr 2-2: 58%; TRPC4/MOR mod: -10%; TRPC4/MOR inh 2: inactive; TRPC6 block conf: 73%; TRPC6 act confirm: inactive

Results for Oc1[nH]c2ccc(Br)cc2c1N=NC(=S)NCC1CCCO1 (stereo not given) ?
TRPC6 activator: inactive; TRPC4 PAM: inactive; Yeast superoxide: inactive; TRPC4 inh: inactive; TRPC6 inhibitor: -8.8; TRPC4 agonist: inactive; TRPC4 spec 2: inactive; TRPC4 spec: inactive; HEK293 MPD ctr 2-1: inactive; HEK293 MPD ctr-1: inactive; TRPC6 block conf: inactive; TRPC6 act confirm: inactive

How did Cc1cc(Nc2cccc([N+](=O)[O-])c2)c2ccccc2n1 do in these assays?
TRPC6 activator: inactive; TRPC4 PAM: inactive; Yeast superoxide: inactive; TRPC4 inh: inactive; TRPC6 inhibitor: -8.1; TRPC4 agonist: inactive; HEK293 MPD ctr-2: -164%; HEK293 MPD ctr 2-2: inactive; TRPC4/MOR mod: -34%; TRPC4/MOR inh 2: 52%; TRPC6 block conf: 46%; TRPC6 act confirm: inactive

How did CCc1ccccc1OCC(=O)NC1CCCC1 do in these assays?
TRPC6 activator: inactive; TRPC4 PAM: inactive; TRPC4 inh: inactive; TRPC6 inhibitor: -5.8; TRPC4 agonist: inactive; HEK293 MPD ctr-2: 112%; HEK293 MPD ctr 2-2: inactive; TRPC4/MOR mod: 20%; TRPC4/MOR inh 2: inactive; TRPC6 block conf: 41%

What do the screens show for `COc1ccc([C@H]2[C@H](C(=O)C(C)(C)C)N3N=Cc4ccccc4C3C23C(=O)OC(C)(C)OC3=O)cc1` (stereo not given in full)?
TRPC6 activator: inactive; TRPC4 PAM: inactive; Yeast superoxide: inactive; TRPC4 inh: inactive; TRPC6 inhibitor: -6.03; TRPC4 agonist: inactive; HEK293 MPD ctr-2: inactive; HEK293 MPD ctr 2-2: inactive; TRPC4/MOR mod: 9.0%; TRPC4/MOR inh 2: inactive; TRPC6 block conf: inactive; TRPC6 act confirm: inactive

How did CC(C)c1nnc(NC(=O)CCC(=O)N2CCN(c3ccc(Cl)cc3)CC2)s1 do in these assays?
TRPC6 activator: inactive; TRPC4 PAM: inactive; Yeast superoxide: inactive; TRPC4 inh: inactive; TRPC6 inhibitor: inactive; TRPC4 agonist: inactive

Results for CC(Oc1ccccc1)C(=O)N1CCN(c2ncccn2)CC1 (stereo not given) ?
Yeast superoxide: inactive

How did COCCNC(=O)C(c1ccccc1)N(Cc1cccs1)C(=O)Cn1nnc2ccccc21 (stereo not given) do in these assays?
TRPC6 activator: inactive; TRPC4 PAM: inactive; Yeast superoxide: inactive; TRPC4 inh: inactive; TRPC6 inhibitor: inactive; TRPC4 agonist: inactive

Results for O=C(Nc1ccccc1N1CCOCC1)c1ccc(Br)o1 ?
TRPC6 activator: inactive; TRPC4 PAM: inactive; Yeast superoxide: inactive; TRPC4 inh: inactive; TRPC6 inhibitor: inactive; TRPC4 agonist: inactive

What do the screens show for `CN1CCC(=C2c3ccccc3C=Cc3ccccc32)CC1`?
TRPC6 activator: inactive; TRPC4 PAM: inactive; Yeast superoxide: inactive; TRPC4 inh: inactive; TRPC6 inhibitor: -5.55; TRPC4 agonist: inactive; HEK293 MPD ctr-2: 150.5%; HEK293 MPD ctr 2-2: 76.5%; TRPC4/MOR mod: 23.0%; TRPC4/MOR inh 2: 54.5%; TRPC6 block conf: 75.0%

Results for CCCCC(O)(CCN1CCOCC1)c1ccc(Cl)cc1 (stereo not given) ?
TRPC6 activator: inactive; TRPC4 PAM: inactive; Yeast superoxide: inactive; TRPC4 inh: inactive; TRPC6 inhibitor: -8.9; TRPC4 agonist: inactive; TRPC4 spec 2: inactive; TRPC4 spec: 8.8%; HEK293 MPD ctr 2-1: 30%; HEK293 MPD ctr-1: 5.8%; TRPC6 block conf: 65%; TRPC6 act confirm: inactive

How did O=C(NCC(=O)N(c1ccc2c(c1)OCCO2)C(C(=O)NC1CCCC1)c1ccco1)c1ccco1 (stereo not given) do in these assays?
TRPC6 activator: inactive; TRPC4 PAM: inactive; Yeast superoxide: inactive; TRPC4 inh: inactive; TRPC6 inhibitor: -7.66; TRPC4 agonist: inactive; TRPC4 spec 2: inactive; TRPC4 spec: 1.1%; HEK293 MPD ctr 2-1: inactive; HEK293 MPD ctr-1: 0.7%; TRPC6 block conf: 62.3%

High-throughput results as filed in PubChem.
